From ChEMBL document CHEMBL5705890, “Antitumor activity of an allosteric inhibitor of centromere-associated protein-E” (Proc Natl Acad Sci U S A, 2010)

Experiments:
HCT-15 = experiment: Anticancer activity against human HCT-15 cells assessed as cell doubling measured for 72 hrs by DAPI staining based analysis; assay type: functional
COLO 205 = experiment: Antitumor activity against human COLO 205 cells in xenograft model assessed as difference between median time to endpoint time of treated versus control group at 125 mg/kg; assay type: functional
HT-29 [1] = experiment: Antitumor activity against human HT-29 cells in xenograft model assessed as tumor growth delay at 62.5 mg/kg relative to control; assay type: functional
NCI-H187 = experiment: Anticancer activity against human NCI-H187 cells assessed as cell growth inhibition measured after 72 hrs by DAPI staining based analysis; assay type: functional
[2] = Anticancer activity against human SCC-13 cells assessed as cell growth inhibition measured after 72 hrs by DAPI staining based analysis; assay type: functional
COLO 320DM = experiment: Anticancer activity against human COLO 320DM cells assessed as cell growth inhibition measured after 72 hrs by DAPI staining based analysis; assay type: functional
In short: (§1)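 Cells were seeded, and DNA content at 24 h after seeding (T0) was read by imaging of fixed, DAPI-stained cells. Cells were then exposed to a range of drug concentrations for a further 72 h (T72) and DNA content was read again. T72 values were normalized to T0, and GI50 was taken from curve fits as the concentration giving 50% growth inhibition relative to T0 and Ymax.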

RL = experiment: Anticancer activity against human RL cells assessed as cell doubling measured for 72 hrs by DAPI staining based analysis; assay type: functional
C3A = experiment: Anticancer activity against human C3A cells assessed as cell growth inhibition measured after 72 hrs by DAPI staining based analysis; assay type: functional; in short: as §1
Capan-2 = experiment: Anticancer activity against human Capan-2 cells assessed as cell growth inhibition measured after 72 hrs by DAPI staining based analysis; assay type: functional
In short: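 Cells seeded, DAPI-stained DNA content of fixed cells read by imaging 24 h after seeding (T0), and again after a further 72 h exposure to a range of drug concentrations (T72). T72 values were normalized to T0. Curve fits gave the concentration producing 50% growth inhibition relative to T0 and Ymax (GI50).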

SK-NEP-1 = experiment: Anticancer activity against human SK-NEP-1 cells assessed as cell growth inhibition measured after 72 hrs by DAPI staining based analysis; assay type: functional
HT-29 [3] = experiment: Antitumor activity against human HT-29 cells in xenograft model assessed as tumor growth delay at 125 mg/kg relative to control; assay type: functional
A549 [4] = experiment: Antitumor activity against human A549 cells in xenograft model assessed as difference between median time to endpoint time of treated versus control group at 125 mg/kg; assay type: functional
[5] = Anticancer activity against human UM-SCC-12 cells assessed as cell doubling measured for 72 hrs by DAPI staining based analysis; assay type: functional
A549 [6] = experiment: Antitumor activity against human A549 cells in xenograft model assessed as tumor growth delay at 62.5 mg/kg relative to control; assay type: functional
MDA-MB-231 = experiment: Anticancer activity against human MDA-MB-231 cells assessed as cell doubling measured for 72 hrs by DAPI staining based analysis; assay type: functional
SW48 = experiment: Anticancer activity against human SW48 cells assessed as cell doubling measured for 72 hrs by DAPI staining based analysis; assay type: functional
SW872 = experiment: Anticancer activity against human SW872 cells assessed as cell doubling measured for 72 hrs by DAPI staining based analysis; assay type: functional
[7] = Anticancer activity against human MT-3 cells assessed as cell growth inhibition measured after 72 hrs by DAPI staining based analysis; assay type: functional
SW480 = experiment: Anticancer activity against human SW480 cells assessed as cell doubling measured for 72 hrs by DAPI staining based analysis; assay type: functional
THP-1 = experiment: Anticancer activity against human THP-1 cells assessed as cell doubling measured for 72 hrs by DAPI staining based analysis; assay type: functional
SHP77 = experiment: Anticancer activity against human SHP77 cells assessed as cell growth inhibition measured after 72 hrs by DAPI staining based analysis; assay type: functional
NCI-H295R = experiment: Anticancer activity against human NCI-H295R cells assessed as cell growth inhibition measured after 72 hrs by DAPI staining based analysis; assay type: functional
SNU-398 = experiment: Anticancer activity against human SNU-398 cells assessed as cell growth inhibition measured after 72 hrs by DAPI staining based analysis; assay type: functional
HEC-1-A = experiment: Anticancer activity against human HEC-1-A cells assessed as cell growth inhibition measured after 72 hrs by DAPI staining based analysis; assay type: functional
J82 = experiment: Anticancer activity against human J82 cells assessed as cell doubling measured for 72 hrs by DAPI staining based analysis; assay type: functional
SH-4 = experiment: Anticancer activity against human SH-4 cells assessed as cell growth inhibition measured after 72 hrs by DAPI staining based analysis; assay type: functional
MX1 = experiment: Antitumor activity against human MX1 cells in xenograft model assessed as difference between median time to endpoint time of treated versus control group at 62.5 mg/kg; assay type: functional
SNB-75 = experiment: Anticancer activity against human SNB-75 cells assessed as cell growth inhibition measured after 72 hrs by DAPI staining based analysis; assay type: functional
NCI-H716 = experiment: Anticancer activity against human NCI-H716 cells assessed as cell doubling measured for 72 hrs by DAPI staining based analysis; assay type: functional
SCC-25 = experiment: Anticancer activity against human SCC-25 cells assessed as cell doubling measured for 72 hrs by DAPI staining based analysis; assay type: functional
SiHa = experiment: Anticancer activity against human SiHa cells assessed as cell doubling measured for 72 hrs by DAPI staining based analysis; assay type: functional
[8] = Toxicity in mouse xenografted with human COLO 205 cells at 500 mg/kg, ip administered three doses daily on 2 consecutive weeks; assay type: organism-based; conditions: in vivo, 336 h, time 2 weeks
SW 954 = experiment: Anticancer activity against human SW 954 cells assessed as cell doubling measured for 72 hrs by DAPI staining based analysis; assay type: functional
[9] = Anticancer activity against human C4-1 cells assessed as cell growth inhibition measured after 72 hrs by DAPI staining based analysis; assay type: functional; in short: as §1
SK-OV-3 = experiment: Anticancer activity against human SK-OV-3 cells assessed as cell doubling measured for 72 hrs by DAPI staining based analysis; assay type: functional
HCC1954 = experiment: Anticancer activity against human HCC1954 cells assessed as cell doubling measured for 72 hrs by DAPI staining based analysis; assay type: functional
SW1088 = experiment: Anticancer activity against human SW1088 cells assessed as cell doubling measured for 72 hrs by DAPI staining based analysis; assay type: functional
CRO-AP2 = experiment: Anticancer activity against human CRO-AP2 cells assessed as cell doubling measured for 72 hrs by DAPI staining based analysis; assay type: functional
M14 = experiment: Anticancer activity against human M14 cells assessed as cell doubling measured for 72 hrs by DAPI staining based analysis; assay type: functional
BC-3 = experiment: Anticancer activity against human BC-3 cells assessed as cell growth inhibition measured after 72 hrs by DAPI staining based analysis; assay type: functional
In short: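 Cells were seeded and, after 24 h, DNA content was read as T0. Cells were then exposed to varying drug concentrations for a further 72 h (T72). Fixed cells were DAPI-stained and DNA content measured by automated imaging. T72 values were normalized to T0. GI50 is the concentration giving 50% growth inhibition between T0 and Ymax, obtained by curve fitting.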

For `CC(C)Oc1ccc(C(=O)N[C@H](CNC(=O)CN(C)C)Cc2ccc(-c3cn4cccc([C@H](C)O)c4n3)cc2)cc1Cl` [GSK-923295A], the Activity (HCT-15) was 4.01, the Time (COLO 205) was greater than 74 days and the Activity (HT-29 [1]) was 6%. The GI50 (NCI-H187) was 0.068 µM, the GI50 [2] was 0.058 µM and the GI50 (COLO 320DM) was 0.306 µM. The Activity (RL) was 3.17, the GI50 (C3A) was 0.054 µM and the GI50 (Capan-2) was 0.119 µM. For the same compound, the GI50 (SK-NEP-1) was 0.055 µM, the Activity (HT-29 [3]) was 39% and the Time (A549 [4]) was 25.3 days. It also gave an Activity [5] of 1.78, an Activity (A549 [6]) of 11% and an Activity (MDA-MB-231) of 2.32. For the same compound, the Activity (SW48) was 2.44, the Activity (SW872) was 2.43 and the GI50 [7] was 0.041 µM. The Activity (SW480) was 2.21, the Activity (THP-1) was 1.38 and the GI50 (SHP77) was 0.086 µM. It also gave a GI50 (NCI-H295R) of 0.298 µM, a GI50 (SNU-398) of 0.027 µM and a GI50 (HEC-1-A) of 0.05 µM. The Activity (J82) was 2.04, the GI50 (SH-4) was 0.044 µM and the Time (MX1) was 1.4 days. For the same compound, the GI50 (SNB-75) was 0.026 µM, the Activity (NCI-H716) was 1.41 and the Activity (SCC-25) was 2.99. The Activity (SiHa) was 2.36, the Activity [8] was “Non-Toxic” and the Activity (SW 954) was 1.62. The GI50 [9] was 0.042 µM, the Activity (SK-OV-3) was 1.72 and the Activity (HCC1954) was 2.04. For the same compound, the Activity (SW1088) was 2.55, the Activity (CRO-AP2) was 2.92 and the Activity (M14) was 2.27. It also gave a GI50 (BC-3) of 0.088 µM.
